Data from paper PMC4980721 (Cellular and molecular gastroenterology and hepatology, 2016).
“And” between values parts separate entries of the source, which are not always exact repeats. Equal entries are not always repeated.

How the values were obtained:
SW620 cells [1] = assay: Apparent association time constant by flow cytometry; type: binding, human; details: from k = 0.83 min^−1
[2] = tested on: human proximal colon FFPE specimens; assay: Immunofluorescence of proximal human colon specimens with claudin-1 peptide; details: human proximal colon FFPE sections, 5 µM peptide 10 min at RT
Method in brief: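 FFPE sections (5 µm) deparaffinized. Antigen retrieval: boiling 10 mM sodium citrate, 0.05% Tween, pH 6.0, then sub-boiling 15 min. Protein serum block 15 min RT. 5 µM Cy5.5-labeled peptide 10 min RT, then anti-claudin-1 (1:200) overnight and AF488 secondary (1:500) 1 h RT, DAPI mount. Equal exposure; mean intensity from three 20×20 µm² boxes within epithelium per image, avoiding saturation.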

HCT116 cells = assay: Cell binding assay, confocal microscopy; type: cell-based, human
SW480 cells = assay: Cell binding assay, confocal microscopy; type: cell-based, human
Method in brief: (§1)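 Cells grown in DMEM + 10% FBS + 1% penicillin/streptomycin at 37°C, 5% CO2, then seeded at ~0.5×10^6 cells/mL on coverslips. Next day, 10 µM Cy5.5-labeled test peptide or Cy5.5-labeled control peptide added for 1 h at 4°C. Fixed in 4% PFA 10 min RT, DAPI counterstain, confocal imaging. Intensities from 10 random cells in 3 independent images; one-way ANOVA.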

claudin-1 (CLDN1) = assay: siRNA knockdown of claudin-1 expression, peptide and antibody staining; type: cell-based, human; details: control and CLDN1 siRNA, confocal
Method in brief: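 SW620 cells seeded at 0.2×10^6 cells/mL, transfected with DharmaFECT1 plus 25 nM CLDN1 SMARTpool or control siRNA for 72 h, then passaged onto coverslips. Knockdown checked by western blot. Staining: 5 µM Cy5.5-labeled peptide or control peptide 30 min at 4°C, then 4% PFA fixation; or methanol fixation, anti-CLDN1 5 µg/mL 1 h RT, AF488 secondary. Two-way ANOVA on average intensity (10 cells/slide, 2 slides/condition).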

SW620 cells [3] = assay: Cell binding assay, confocal microscopy; type: cell-based, human
Method in brief: as §1

Substance | time constant / time scale for binding corresponding to k (SW620 cells [1]) | mean (±std) fluorescence intensity, SSA ([2]; n = 11 SSA) | mean (±std) fluorescence intensity, normal ([2]; n = 28 normal) | binding to cell surface on confocal microscopy (HCT116 cells) | binding to cell surface on confocal microscopy (SW480 cells) | binding / signal in SW620 cells transfected with siCL or siCLDN1 (claudin-1 (CLDN1)) | binding to cell surface on confocal microscopy (SW620 cells [3])
RTSPSSR [RTS*-Cy5.5] | < 1.2 min and ~ 1.2 min | 20.1±13.3 | 9.1±6.0 |  |  |  | 
SPTSSRR [SPT*-Cy5.5] |  |  |  | minimal binding | minimal binding | minimal binding | minimal binding
